Laboratory results reported in ChEMBL document CHEMBL4038313, “Expanding the Antiviral Spectrum of 3-Fluoro-2-(phosphonomethoxy)propyl Acyclic Nucleoside Phosphonates: Diamyl Aspartate Amidate Prodrugs” (J Med Chem, 2017).

Key:
[1] = test system: Human alphaherpesvirus 3; test: Antiviral activity against thymidine kinase expressing Varicella-Zoster virus Oka strain assessed as inhibition of plaque formation; format: functional; conditions: Human alphaherpesvirus 3, strain Oka vaccine
In short: (§1)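 HEL fibroblast monolayers inoculated with 100 CCID50 HCMV (AD-169, Davis) or 20 PFU VZV (TK+ Oka, TK− 07-1). Adsorbed 1–2 h, inoculum removed, then incubated with compound dilutions. HCMV cytopathicity or VZV plaques scored once untreated infected controls reached completion. EC50 is 50% reduction. SI is CC50/EC50, and the potency ratio is the ratio of EC50s.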

[2] = Cytotoxicity against human PHA-stimulated PBMC assessed as cell viability by tetrazolium dye assay; format: cell-based
[3] = Half life in human plasma at 1 uM by HPLC-MS/MS method; format: ADME, cell-free
In short: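 Human plasma preincubated 10 min with pH 7.4 phosphate buffer at 37 °C. Compound added at final 1 μM and sampled at 0, 0.5, 1, 1.5 and 2 h into acetonitrile. Centrifuged and analysed by HPLC-MS/MS. t1/2 is the mean of two experiments.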

[4] = test system: Human immunodeficiency virus 1; test: Potency index, ratio of (S)-9-[3-Fluoro-2-(phosphonomethoxy)propyl]adenine EC50 to compound EC50 for CXCR4-tropic HIV-1 NL4-3 infected in human TZM-bl cells; format: functional
[5] = Cytotoxicity against human HepG2.2.15 cells assessed as cell viability by tetrazolium dye uptake assay; format: cell-based, HepG2 2.2.15
In short: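 HepG2.2.15 cells (two integrated copies of HBV ayw1 genome) were seeded at 1.5 × 10^4 cells/well in DMEM with 2% FBS, 380 μg/mL G418, glutamine, antibiotics and nonessential amino acids. After 16−24 h, medium with various compound concentrations was added in triplicate and renewed on day 3. After 6 days of treatment, viability was read by MTS uptake and CC50 was calculated.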

[6] = Stability of the compound in phosphate buffer of pH 8 at 1 mg after 1 hr by 31P NMR spectroscopy; format: physicochemical; conditions: pH 8, 1 h
In short: (§2)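 1 mg compound in 0.2 mL acetone-d6 plus 0.3 mL pH 8 buffer (0.1 M Na2HPO4 adjusted with 0.1 M HCl). In situ 31P NMR (202 MHz) at 37 °C, spectra every 30 min over 14 h.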

[7] = test system: Human betaherpesvirus 5; test: Antiviral activity against HCMV Davis strain infected in HEL cells assessed as inhibition of virus-induced cytopathic effect; format: functional, cell-based; conditions: Human betaherpesvirus 5, Davis; in short: as §1
[8] = Selectivity index, ratio of CC50 for HEL cells to EC50 for thymidine kinase deficient Varicella-Zoster virus 07-1; format: toxicity; conditions: human, read-out: Ratio CC50/EC50; in short: as §1
[9] = Selectivity index, ratio of CC50 for HEL cells to EC50 for thymidine kinase expressing Varicella-Zoster virus Oka; format: toxicity; conditions: human, read-out: Ratio CC50/EC50; in short: as §1
[10] = Half life in human liver microsomes at 0.1 uM in presence of NADPH by HPLC-MS/MS method; format: ADME, microsome
In short: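 Pooled human liver microsomes preincubated 10 min at 37 °C with an NADPH-regenerating system (1 mM NADP, 5 mM G6P, G6PDH) in pH 7.4 phosphate with 3 mM MgCl2 and 1 mM EDTA. Compound added at final 0.1 μM and sampled at 0–60 min into acetonitrile/methanol. Analysed by HPLC-MS/MS, mean of two experiments.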

[11] = Cytotoxicity against human MT4 cells assessed as reduction in cell viability after 6 days by XTT tetrazolium dye-based assay
In short: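 MT-4 cells, 1 × 10^4 per well, given compound dilutions and wild-type NL4-3 or K65R NL4-3. Virus titred to give 85–95% cell killing at day 6. Incubated 6 days at 37 °C, 5% CO2. Viability read by XTT at 450/650 nm. EC50 from CPE reduction and toxicity from uninfected drug wells, by four-parameter fit. Fold change is K65R EC50 over wild-type EC50.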

[12] = test system: Human alphaherpesvirus 3; test: Antiviral activity against thymidine kinase deficient Varicella-Zoster virus 07-1 infected in HEL cells assessed as inhibition of plaque formation; format: functional, cell-based; conditions: Human alphaherpesvirus 3, 07-1, HEL; in short: as §1
[13] = Cytotoxic activity against HEL cells assessed as alteration of cell morphology after 3 days by microscopic method; format: cell-based; conditions: human
In short: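 HEL cells with compound; MCC is the lowest concentration giving microscopically detectable alteration of cell morphology.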

[14] = test system: Human alphaherpesvirus 3; test: Potency index, ratio of (S)-9-[3-Fluoro-2-(phosphonomethoxy)propyl]adenine EC50 to compound EC50 for thymidine kinase deficient Varicella-Zoster virus 07-1; format: functional; in short: as §1
[15] = Selectivity index, ratio of CC50 for human TZM-bl cells to EC50 for CCR5 tropic HIV1 BaL infected in human TZM-bl cells; format: toxicity, cell-based; conditions: read-out: Ratio CC50/EC50
[16] = test system: Human immunodeficiency virus 1; test: Antiviral activity against CXCR4-tropic HIV-1 NL4-3 infected in human PHA-stimulated PBMC assessed as inhibition of viral replication by measuring reduction in p24 antigen production preincubated with cells for 30 mins followed by viral infection measured on day 10 post infection in presence of IL-2 by ELISA; format: functional; conditions: Human immunodeficiency virus 1, NL4-3
In short: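 PBMCs stimulated with 2 μg/mL PHA for 3 days at 37 °C, then 5 × 10^5 cells/ml preincubated 30 min at 37 °C with serial compound dilutions plus 2 ng/mL IL-2. Infected with 1500 pg/well HIV-1 BaL or 500 pg/well other isolates. IL-2 re-added on days 3 and 6. Supernatant p24 Ag measured by ELISA at day 10. EC50 is 50% inhibition of replication.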

[17] = test system: Hepatitis B virus; test: Antiviral activity against HBV ayw1 infected in human HepG2(2.2.15) cells assessed as reduction in viral replication by measuring intracellular viral DNA copy number after 6 days byr by real-time qPCR assay; format: functional, cell-based; conditions: ayw1, HepG2 2.2.15, 144 h
In short: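 Run as the HepG2.2.15 6-day assay (triplicate compound, medium with compound renewed at day 3). At the end, total intracellular DNA was isolated from the cells and HBV DNA copy number measured by TaqMan qPCR. EC50/EC90 derived; SI is CC50/EC50.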

[18] = Stability of the compound in phosphate buffer of pH 8 at 1 mg after 14 hrs by 31P NMR spectroscopy; format: physicochemical; conditions: read-out: Stability; in short: as §2
[19] = Selectivity index, ratio of CC50 for HepG2.2.15 cells to EC50 for HBV ayw1 infected in human HepG2(2.2.15) cells assessed as reduction in viral replication by measuring extracellular viral DNA copy
In short: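 HepG2.2.15 cells (two copies of HBV ayw1 genome), 1.5 × 10^4/well in DMEM with 2% FBS and 380 μg/mL G418. After 16–24 h, compound added in triplicate, medium with compound renewed at day 3. Supernatant collected at day 6, Pronase-treated, and extracellular HBV DNA measured by TaqMan qPCR (precore/core) against an HBV DNA standard curve. EC50/EC90 derived; CC50 by MTS uptake.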

[20] = test system: Human betaherpesvirus 5; test: Antiviral activity against Human cytomegalovirus AD169 infected in HEL cells assessed as inhibition of virus-induced cytopathic effect; format: functional, cell-based; conditions: Human betaherpesvirus 5, AD169, HEL; in short: as §1

In the case of `CCCCCOC(=O)C[C@H](NP(=O)(CO[C@H](CF)Cn1cnc2c(N)ncnc21)Oc1ccccc1)C(=O)OCCCCC` (stereo partly specified), the EC50 [1] is reported as 50 nM, the CC50 [2] is reported as 2480 nM and the half-life at 1 µM [3] is reported as 89 min. The “Ratio EC50” value [4] was 600, the CC50 [5] was 20300 to 22600 nM and the Stability [6] was “Stable”. For the same compound, the EC50 [7] was 6280 nM, the selectivity ratio [8] was 34 and the selectivity ratio [9] was 39. For the same compound, the half-life at 0.1 µM [10] was 2 min, the CC50 at 144 h [11] was > 1000 nM and the EC50 [12] was 57 nM. For the same compound, the MCC at 72 h [13] was 31.4 µM, the “Ratio EC50” value [14] was 2000 and the selectivity ratio [15] was 7910. It also gave an IC50 [16] of 3 nM, an EC50 [17] of 20 nM and an EC90 [17] of 6080 nM. The remaining at 14 h [18] was 58%, the “Ratio CC50/EC50” value [19] was 2256 and the EC50 [20] was 3970 nM.
